The subject of experiment [1] is BE. The experiment can be described thus: Cytotoxicity against human BE cells expressing human NQO1 after 3 to 5 days by MTT assay. The class given is functional, cell-based. The essentials:
(§1)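 BE colon adenocarcinoma cells and NQO1-transfected BE-NQ cells (337 nmol/min/mg protein, DCPIP) in MEM with 10% FBS, 37 °C, 5% CO2. Seeded 10,000 cells/mL, attached 16 h, exposed 2 h, then washed out into fresh medium for 3–5 days. MTT 50 µg, 4 h, formazan in DMSO, A560; IC50 from semi-log plots of percent control.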
In general terms: Tetrazolium assays rely on reduction of a dye to a coloured formazan, in cell work by metabolically active cells.

The target of experiment [2] is NAD(P)H dehydrogenase [quinone] 1 (Homo sapiens) (UniProt P15559). The experiment can be described thus: Activity of human NQO1 assessed as initial rate of compound reduction per mg of protein at 25 uM in presence of NADH by cytochrome c reduction assay. Summed up:
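Recombinant human NQO1 (0.1–3 µg) with cytochrome c 70 µM as terminal electron acceptor, NADH 1 mM, substrate 25 µM in 25 mM Tris-HCl pH 7.4 containing 0.7 mg/mL BSA and 0.1% Tween-20, room temperature, started with NADH. A550 followed; initial rate from linear 0–30 s segment, ε 21.1 mM⁻¹ cm⁻¹, µmol cytochrome c/min/mg NQO1; at least triplicate.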

Experiment [3] relates to BE. Kind of experiment: Cytotoxicity against NQO1 deficient human BE cells after 3 to 5 days by MTT assay. The class given is functional, cell-based. The essentials:
as §1

The subject of experiment [4] is BE. Kind of experiment: Selectivity index, ratio of IC50 for NQO1 deficient human BE cells to IC50 for human BE cells expressing human NQO1.
In experiment [5] the test system is BE. The experiment can be described thus: Selectivity index, ratio of IC50 for human BE cells expressing human NQO1 to IC50 for NQO1 deficient human BE cells. The class given is functional.
Experiment [6] concerns A549. The experiment can be described thus: Inhibition of clonogenic survival of human A549 cells at 100 nM. The class given is functional.
The subject of experiment [7] is A549. Kind of experiment: Suppression of clonogenic survival of human A549 cells at <100 nM. The class given is functional, cell-based.

Molecules are shown by their SMILES. Activity calls are given as the source filed them. The rule behind the calls is not given here.

NAD(P)H dehydrogenase [quinone] 1 (Homo sapiens), sequence (P15559 whole entry): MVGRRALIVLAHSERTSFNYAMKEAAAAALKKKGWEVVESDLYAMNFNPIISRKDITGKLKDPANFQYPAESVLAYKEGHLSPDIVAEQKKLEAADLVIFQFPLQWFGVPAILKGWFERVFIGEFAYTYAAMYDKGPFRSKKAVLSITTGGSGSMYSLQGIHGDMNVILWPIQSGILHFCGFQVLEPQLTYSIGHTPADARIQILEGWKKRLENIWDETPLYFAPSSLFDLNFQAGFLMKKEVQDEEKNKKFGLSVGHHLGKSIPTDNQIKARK

For orientation: IC50 means the concentration needed to halve the response being measured. A low value points to greater potency. Turning to `COC(=O)c1cc2c([nH]c3ccccc32)c(-c2ccc3c(n2)C(=O)C(NC(=O)C(C)C)=CC3=O)n1`, the IC50 in the experiment on BE [1] and in the experiment on BE [3] was over 50 µM throughout. Also, the Activity in experiment [2] worked out at 0.04 µmol/min.

As for `CC(=O)NC1=CC(=O)c2ccc(-c3nc(C(=O)N4CCN(Cc5ccccc5)CC4)cc4c3[nH]c3ccccc34)nc2C1=O`, the IC50 is 9.8 µM in the experiment with BE [1] and 6.5 µM with BE [3]. Moreover, the “Ratio IC50” value with BE [4] worked out at 0.7. Also, the Activity in experiment [2] worked out at 8.7 µmol/min.

For the molecule `COC(=O)c1cc2c([nH]c3ccccc32)c(-c2ccc3c(n2)C(=O)C(N)=CC3=O)n1`, the values for the IC50 in the experiment on BE [1] and in the experiment with BE [3] were 22 µM and 45 µM, respectively. Moreover, in the experiment with BE [4], the “Ratio IC50” value was 2. Besides, in experiment [2], the Activity turned out to be 28 µmol/min.

As to `CCC(C)OC(=O)c1cc2c([nH]c3ccccc32)c(-c2ccc3c(n2)C(=O)C(NC(C)=O)=CC3=O)n1` (stereo not given), the IC50 in the experiment with BE [1] turned out to be 40 µM; with BE [3], 33 µM. For the same molecule, in the experiment on BE [5], the “Ratio IC50” value worked out at 0.8. For the same molecule, in experiment [2], the Activity amounted to 3.9 µmol/min.

A word on the inhibition: it is the share of the control response that was lost under treatment. In the case of `N=C1C=C(O)c2ccc(-c3nc(C(N)=O)cc4c3[nH]c3ccccc34)nc2C1=O`, the inhibition at 0.1 µM in the experiment with A549 [6] came to 100%.

With `NC1=CC(=O)c2ccc(-c3nc(C(=O)N4CCOCC4)cc4c3[nH]c3ccccc34)nc2C1=O`, the values for the IC50 in the experiment on BE [1] and in the experiment on BE [3] were 2 µM and 18 µM, respectively. In the experiment on BE [4], the “Ratio IC50” value came to 9. Moreover, the Activity in experiment [2] is 103 µmol/min.

Turning to `COC(=O)c1nc(-c2ccc3c(n2)C(=O)C(N)=C(OC)C3=O)c2[nH]c3ccccc3c2c1C`, the inhibition entry in the experiment with A549 [7] was “Active”.

With `CCCCOC(=O)c1cc2c([nH]c3ccccc32)c(-c2ccc3c(n2)C(=O)C(NC(=O)CCC(=O)O)=CC3=O)n1`, the IC50 worked out at 7.6 µM in the experiment with BE [1] and 12 µM in the experiment with BE [3]. The “Ratio IC50” value in the experiment with BE [4] is on record as 1.6. The Activity in experiment [2] came out at 5.2 µmol/min.

Take `NC1=CC(=O)c2ccc(-c3nc(C(=O)NCCO)cc4c3[nH]c3ccccc34)nc2C1=O`: the IC50 with BE [1] and with BE [3] was 1.1 µM in each case. Besides, the “Ratio IC50” value in the experiment with BE [4] was 1. The Activity in experiment [2] is 26 µmol/min.

For `CCOC(=O)c1cc2c([nH]c3ccccc32)c(-c2ccc3c(n2)C(=O)C(NC(C)=O)=CC3=O)n1`, the IC50 in the experiment on BE [1] was 10 µM; in the experiment with BE [3], 13 µM. The “Ratio IC50” value in the experiment on BE [4] is given as 1.3. Besides, the Activity in experiment [2] worked out at 3.6 µmol/min.

As to `NC1=CC(=O)c2ccc(-c3nc(C(=O)N4CCCC4)cc4c3[nH]c3ccccc34)nc2C1=O`, the IC50 was 45 µM in the experiment on BE [1] and over 50 µM in the experiment with BE [3]. Also, the “Ratio IC50” value with BE [4] is listed as over 1.1. Moreover, the Activity in experiment [2] was 35 µmol/min.

For `CC(=O)NC1=CC(=O)c2ccc(-c3nc(C(=O)NCCO)cc4c3[nH]c3ccccc34)nc2C1=O`, the IC50 with BE [1] and with BE [3] was over 50 µM throughout. The Activity in experiment [2] came out at 2.2 µmol/min.

On to `COC(=O)c1nc(-c2ccc3c(n2)C(=O)C(NC(=O)c2ccco2)=CC3=O)c2[nH]c3ccccc3c2c1C`, for which the IC50 in the experiment with BE [1] and in the experiment with BE [3] was over 50 µM throughout. Also, the Activity in experiment [2] was 5.8 µmol/min.

Regarding `CC(=O)NC1=CC(=O)c2ccc(-c3nc(C(=O)N4CCCC4)cc4c3[nH]c3ccccc34)nc2C1=O`, the IC50 in the experiment with BE [1] is 6.2 µM; with BE [3], 13 µM. Also, the “Ratio IC50” value with BE [4] is reported as 2.1. The Activity in experiment [2] came to 43 µmol/min.

On to `O=C(CCl)NC1=CC(=O)c2ccc(-c3nc(C(=O)N4CCCC4)cc4c3[nH]c3ccccc34)nc2C1=O`, for which the IC50 in the experiment on BE [1] stood at 3 µM; in the experiment on BE [3], 8 µM. In addition, the “Ratio IC50” value in the experiment with BE [4] amounted to 2.7. For the same molecule, the Activity in experiment [2] is 34 µmol/min.

Consider `COC(=O)c1[nH]c(-c2ccc3c(n2)C(=O)C(NC(C)=O)=CC3=O)c2nc3ccccc3c-2c1C`, for which the inhibition result with A549 [7] is “Active”.

As to `CC(=O)NC1=CC(=O)c2ccc(-c3nc(C(=O)NCC(O)CO)cc4c3[nH]c3ccccc34)nc2C1=O` (stereo not given), the values for the IC50 in the experiment on BE [1] and in the experiment with BE [3] were 18 µM and over 50 µM, respectively. Further, the “Ratio IC50” value in the experiment with BE [4] was over 2.8. Also, the Activity in experiment [2] was 36 µmol/min.

Turning to `COC(=O)c1nc(-c2ccc3c(n2)C(=O)C(N)=CC3=O)c2[nH]c3ccc(O)cc3c2c1C`, the IC50 with BE [1] was 5.7 µM; in the experiment on BE [3] it was 14 µM. Moreover, the “Ratio IC50” value in the experiment on BE [4] was found to be 2.5. Moreover, the Activity in experiment [2] is 31 µmol/min.

Take `CCCOC(=O)c1cc2c([nH]c3ccccc32)c(-c2ccc3c(n2)C(=O)C(NC(C)=O)=CC3=O)n1`: the IC50 in the experiment with BE [1] worked out at 2.4 µM; in the experiment on BE [3], 3.2 µM. Moreover, the “Ratio IC50” value with BE [4] is 1.3. In addition, the Activity in experiment [2] was found to be 6.8 µmol/min.

On to `CCOC(=O)c1cc2c([nH]c3ccccc32)c(-c2ccc3c(n2)C(=O)C(N)=C(Cl)C3=O)n1`, for which the IC50 in the experiment on BE [1] and with BE [3] was over 50 µM throughout. In experiment [2], the Activity is 6.9 µmol/min.

Consider `COC(=O)c1[nH]c(-c2ccc3c(n2)C(=O)C(=N)C(Cl)=C3O)c2nc3ccccc3c-2c1C`, for which, in the experiment with A549 [7], the inhibition entry was “Active”. The inhibition at 0.1 µM with A549 [6] worked out at 70%.

With `CCOC(=O)c1cc2c([nH]c3ccc(O)cc32)c(-c2ccc3c(n2)C(=O)C(NC(C)=O)=CC3=O)n1`, the IC50 was 4.8 µM in the experiment with BE [1] and 4 µM in the experiment on BE [3]. Besides, in the experiment with BE [4], the “Ratio IC50” value turned out to be 0.8. Besides, the Activity in experiment [2] was determined as 21 µmol/min.

As to `COC(=O)c1cc2c([nH]c3ccccc32)c(-c2ccc3c(n2)C(=O)C(NC(C)=O)=CC3=O)n1`, the inhibition result in the experiment on A549 [7] was “Active”.

For `COC(=O)c1cc2c([nH]c3ccccc32)c(-c2ccc3c(n2)C(=O)C(NC=O)=CC3=O)n1`, the IC50 in the experiment with BE [1] was 10 µM; in the experiment with BE [3] it was 14 µM. Further, in the experiment with BE [4], the “Ratio IC50” value came out at 1.4. For the same molecule, the Activity in experiment [2] came out at 20 µmol/min.

For the molecule `CC(C)CCOC(=O)c1cc2c([nH]c3ccc(O)cc32)c(-c2ccc3c(n2)C(=O)C(N)=CC3=O)n1`, the IC50 in the experiment on BE [1] and in the experiment on BE [3] was over 50 µM each time. The Activity in experiment [2] was 2.9 µmol/min.

In the case of `NC(=O)c1cc2c([nH]c3ccccc32)c(-c2ccc3c(n2)C(=O)C(NC(=O)CCl)=CC3=O)n1`, the IC50 with BE [1] came out at 5.8 µM; in the experiment with BE [3], 12 µM. In addition, in the experiment with BE [4], the “Ratio IC50” value came to 2.1. Also, the Activity in experiment [2] was found to be 13 µmol/min.

(Values after ChEMBL document CHEMBL1157581, “Synthesis, metabolism and in vitro cytotoxicity studies on novel lavendamycin antitumor agents” (Bioorg Med Chem, 2010).)
